Experimental data as given in ChEMBL document CHEMBL1134589, “Antimalarial simplified 3-aryltrioxanes: synthesis and preclinical efficacy/toxicity testing in rodents” (2001).

Legend:
Mus musculus [1] = assay: Antimalarial efficacy against Plasmodium berghei in mice (Mus musculus) when administered subcutaneously each day for 4 days to five mice (Mus musculus) per dose regimen; assay type: functional; conditions: sc, 96 h
Outline: (§1)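 P. berghei-infected mice; four doses (1, 3, 10 and 30 mg/kg) given once daily for four days, five mice per dose regimen, by sc or iv route as per line. ED50 and ED90 derived from the dose–response, reported in mg/kg and µmol/kg.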

Mus musculus [2] = assay: Antimalarial efficacy against Plasmodium berghei in mice (Mus musculus) when administered intravenously each day for 4 days to five mice (Mus musculus) per dose regimen; assay type: functional; conditions: iv, 96 h; outline: as §1

Row | Structure (SMILES) | ED50 (Mus musculus [1]) [mg/kg] | ED90 (Mus musculus [1]) [mg/kg] | ED50 (Mus musculus [2]) [mg/kg] | ED90 (Mus musculus [2]) [mg/kg]
1 | CO[C@@H]1O[C@@]2(c3ccc(C(=O)O)cc3)CC[C@H]3CCCC[C@]31OO2 | 22.5 | 112 | 19.5 | 55
2 | CO[C@H]1O[C@@]2(c3ccc(C(=O)O)cc3)CC[C@H]3CCCC[C@]31OO2 | 10.5 | 19.5 | 16.5 | 48
3 | CO[C@@H]1O[C@@]2(c3ccc(F)cc3)CC[C@H]3CCCC[C@]31OO2 | 4.7 | 8.3 | 4 | 8
4 | C[C@@H]1[C@H](OCc2ccc(C(=O)O)cc2)O[C@@H]2O[C@@]3(C)CC[C@@H]4[C@@H](C)CC[C@@H]1[C@]24OO3 [ARTELINIC ACID] | 6.6 | 14 | 4.3 | 15.5
5 | CCO[C@H]1O[C@@H]2O[C@@]3(C)CC[C@H]4[C@H](C)CC[C@@H]([C@H]1C)[C@@]24OO3 [ARTEMOTIL] | 0.9 | 1.4 | 0.46 | –
6 | CCN(CC)CCCC(C)Nc1ccnc2cc(Cl)ccc12 (stereo unspecified) [CHLOROQUINE] | 1 | – | 5 | –
